Converted amounts (≈) assume the structure as drawn.
Tests used:
[1] = biological target: T1, PYRAZINAMIDASE/NICOTINAMIDAS PNCA (PZase) (Mycobacterium bovis) (UniProt Q93SP7); assay: Activity of pyrazinamidase in Mycobacterium bovis BCG Pasteur assessed as compound turnover per ml of microbial cells after 30 mins by calorimetric analysis; settings: Mycobacterium tuberculosis variant bovis BCG
T1 sequence (whole entry): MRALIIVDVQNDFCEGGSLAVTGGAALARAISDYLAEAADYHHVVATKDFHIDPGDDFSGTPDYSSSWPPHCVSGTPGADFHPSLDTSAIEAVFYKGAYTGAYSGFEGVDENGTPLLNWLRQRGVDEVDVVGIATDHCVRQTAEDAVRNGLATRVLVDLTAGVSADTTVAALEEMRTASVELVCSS
How it was run: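 Whole-cell colorimetric amidase assay: log-phase cells were pelleted and resuspended in sterile water with 0.05% tyloxapol. Substrate (PZA or 5-Cl PZA) was added to 2 mM at 37°C with shaking and sampled at intervals. Clarified aliquots received ferrous ammonium sulfate (20 mM final), stood 30 min at 4°C, were re-spun, and were read at OD468. Extinction coefficients were 0.68 (PA) and 0.47 (5-Cl PA) per mM. Activity is nmol/min per ml of cells (OD600).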

[2] = system: Mycobacterium tuberculosis variant bovis BCG; assay: Antimicrobial activity against Mycobacterium bovis BCG Pasteur after 11 days by broth microdilution method at pH 6.8; type: functional; settings: 264 h
How it was run: (§1)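 Tubercle bacilli were diluted to 10^6 CFU/ml in supplemented 7H9 containing graded PZA or 5-Cl PZA, at pH 6.0 or neutral pH 6.8. Cultures were incubated 11 days at 37°C. The MIC is the lowest concentration blocking visible growth. Integrated amidase constructs were induced with 50 ng/ml anhydrotetracycline.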

[3] = system: Mycolicibacterium smegmatis; assay: Antimicrobial activity against Mycobacterium smegmatis mc27092 harboring Mycobacterium tuberculosis H37Ra attBL5:::Ptc::pzaAMsmeg after 48 hrs by broth microdilution method at pH 6; type: functional; settings: mc27092, 48 h
[4] = system: Mycolicibacterium smegmatis; assay: Antimicrobial activity against Mycobacterium smegmatis mc27092 harboring Mycobacterium tuberculosis H37Ra attBL5:::Ptc::pzaAMsmeg after 11 days by broth microdilution method at pH 6.8; type: functional; settings: mc27092, 264 h; how it was run: as §1
[5] = system: Mycobacterium tuberculosis variant bovis BCG; assay: Antimicrobial activity against Mycobacterium bovis BCG Pasteur after 11 days by broth microdilution method at pH 6; type: functional; settings: 264 h; how it was run: as §1
[6] = system: Mycolicibacterium smegmatis; assay: Antimicrobial activity against Mycobacterium smegmatis mc27093 harboring Mycobacterium tuberculosis H37Ra attBL5:::Ptc::pzaA from Mycobacterium tuberculosis after 11 days by broth microdilution method at pH 6; type: functional; settings: mc27093, 264 h; how it was run: as §1
[7] = system: Mycolicibacterium smegmatis; assay: Antimicrobial activity against Mycobacterium smegmatis mc27093 harboring Mycobacterium tuberculosis H37Ra attBL5:::Ptc::pzaA from Mycobacterium tuberculosis after 11 days by broth microdilution method at pH 6.8; type: functional; settings: mc27093, 264 h; how it was run: as §1

SMILES: NC(=O)c1cnc(Cl)cn1
- Activity [1]: 0.11 nmol/min
- MIC [2]: 100 µg/mL (≈ 635 µM)
- MIC [3]: 25 µg/mL (≈ 159 µM)
- MIC [4]: 12.5 µg/mL (≈ 79.3 µM)
- MIC [5]: 25 µg/mL (≈ 159 µM)
- MIC [6]: 200 µg/mL (≈ 1270 µM)
- MIC [7]: 12.5 µg/mL (≈ 79.3 µM)

SMILES: NC(=O)c1cnccn1 [PYRAZINAMIDE]
- Activity [1]: 0.015 nmol/min
- MIC [2]: 25 µg/mL (≈ 203 µM)
- MIC [3]: 62.5 µg/mL (≈ 508 µM)
- MIC [4]: > 1000 µg/mL
- MIC [5]: 50 µg/mL (≈ 406 µM)
- MIC [6]: 12.5 µg/mL (≈ 102 µM)
- MIC [7]: 12.5 µg/mL (≈ 102 µM)

From ChEMBL document CHEMBL1687813 (Antimicrob Agents Chemother, 2010)
